ChEMBL document CHEMBL2021854, “2-Aminopyrimidine based 4-aminoquinoline anti-plasmodial agents. Synthesis, biological activity, structure-activity relationship and mode of action studies” (Eur J Med Chem, 2012)

Test system: Plasmodium falciparum
Experiment: Antiplasmodial activity chloroquine-sensitive Plasmodium falciparum 3D7 infected in human A+ erythrocytes assessed as inhibition of [3H]-hypoxanthine incorporation after 24 hrs by scintillation counting
Assay type: functional, organism-based
Conditions: not given

| SMILES | IC50 [µM] |
| --- | --- |
| CCOC(=O)c1c(C)nc(NCCCNc2ccnc3cc(Cl)ccc23)nc1C | 0.0631 |

Test system: Plasmodium falciparum
Experiment: Antiplasmodial activity chloroquine-resistant Plasmodium falciparum K1 infected in human A+ erythrocytes assessed as inhibition of [3H]-hypoxanthine incorporation after 24 hrs by scintillation counting
Assay type: functional, organism-based
Conditions: not given

| SMILES | IC50 [µM] |
| --- | --- |
| CCOC(=O)c1c(C)nc(NCCCNc2ccnc3cc(Cl)ccc23)nc1C | 0.161 |

Test system: Plasmodium falciparum
Experiment: Resistant factor, ratio of IC50 for chloroquine-resistant Plasmodium falciparum K1 to IC50 for chloroquine-sensitive Plasmodium falciparum 3D7
Assay type: functional
Conditions: not given
Procedure, shortened: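 Resistance factor computed as IC50 against K1 divided by IC50 against 3D7, both from the [3H]hypoxanthine incorporation assay.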

| SMILES | Ratio IC50 |
| --- | --- |
| CCOC(=O)c1c(C)nc(NCCCNc2ccnc3cc(Cl)ccc23)nc1C | 2.548 |

Test system: MDCK
Experiment: Cytotoxicity against MDCK cells assessed as cell viability by colorimetric formazan-based MTS assay
Design: species or system Canis lupus familiaris
Conditions: dog, mdck
Procedure, shortened: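 Cytotoxicity on MDCK cells; 50% cytotoxic concentration from cell viability measured by colorimetric formazan-based MTS assay.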

| SMILES | CC50 [µM] |
| --- | --- |
| CCOC(=O)c1c(C)nc(NCCCNc2ccnc3cc(Cl)ccc23)nc1C | 58.2 |

Test system: not listed separately
Experiment: Cytotoxicity against MDCK cells assessed as minimum compound concentration required to causes microscopically detectable alteration of normal cell morphology
Assay type: cell-based, Canis lupus familiaris
Conditions: dog
Procedure, shortened: (§1)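 Confluent, non-proliferating cell cultures were exposed to the compounds. The endpoint was the minimum concentration producing a microscopically detectable alteration of normal cell morphology.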

| SMILES | MCC [µM] |
| --- | --- |
| CCOC(=O)c1c(C)nc(NCCCNc2ccnc3cc(Cl)ccc23)nc1C | 20 |

Test system: not listed separately
Experiment: Selectivity index, ratio of CC50 for MDCK cells to IC50 for chloroquine-resistant Plasmodium falciparum K1
Assay type: functional
Conditions: not given
Procedure, shortened: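 Selectivity index computed as MTS-based CC50 on MDCK cells divided by IC50 against P. falciparum K1.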

| SMILES | Ratio CC50/IC50 |
| --- | --- |
| CCOC(=O)c1c(C)nc(NCCCNc2ccnc3cc(Cl)ccc23)nc1C | 361.89 |

Test system: not listed separately
Experiment: Cytotoxicity against african green monkey Vero cells assessed as minimum compound concentration required to causes microscopically detectable alteration of normal cell morphology
Assay type: cell-based
Conditions: chlorocebus sabaeus
Procedure, shortened: as §1

| SMILES | MCC [µM] |
| --- | --- |
| CCOC(=O)c1c(C)nc(NCCCNc2ccnc3cc(Cl)ccc23)nc1C | > 100 |

Test system: Human respirovirus 3
Experiment: Antiviral activity against Parainfluenza-3 virus infected in african green monkey Vero cells assessed as inhibition of virus-induced cytopathogenicity after 4 days
Assay type: functional, organism-based
Conditions: Human respirovirus 3, Vero, 96 h
Procedure, shortened: (§2)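 Confluent HEL, Vero or HeLa monolayers were inoculated with 100 CCID50 of virus in the presence of varying concentrations of compound. Cytopathicity was scored when it reached completion in untreated, virus-infected control cultures.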

| SMILES | EC50 [µM] |
| --- | --- |
| CCOC(=O)c1c(C)nc(NCCCNc2ccnc3cc(Cl)ccc23)nc1C | > 100 |

Test system: Mammalian orthoreovirus 1
Experiment: Antiviral activity against Reovirus-1 infected in african green monkey Vero cells assessed as inhibition of virus-induced cytopathogenicity after 4 days
Assay type: functional, organism-based
Conditions: Mammalian orthoreovirus 1, Vero, 96 h
Procedure, shortened: as §2

| SMILES | EC50 [µM] |
| --- | --- |
| CCOC(=O)c1c(C)nc(NCCCNc2ccnc3cc(Cl)ccc23)nc1C | > 100 |

Test system: Sindbis virus
Experiment: Antiviral activity against Sindbis virus infected in african green monkey Vero cells assessed as inhibition of virus-induced cytopathogenicity after 4 days
Assay type: functional, organism-based
Conditions: 96 h
Procedure, shortened: as §2

| SMILES | EC50 [µM] |
| --- | --- |
| CCOC(=O)c1c(C)nc(NCCCNc2ccnc3cc(Cl)ccc23)nc1C | > 100 |

Test system: Coxsackievirus B4
Experiment: Antiviral activity against Coxsackie virus B4 infected in african green monkey Vero cells assessed as inhibition of virus-induced cytopathogenicity after 4 days
Assay type: functional, organism-based
Conditions: Enterovirus B, 96 h
Procedure, shortened: as §2

| SMILES | EC50 [µM] |
| --- | --- |
| CCOC(=O)c1c(C)nc(NCCCNc2ccnc3cc(Cl)ccc23)nc1C | > 100 |

Test system: Punta Toro virus
Experiment: Antiviral activity against Punta Toro virus infected in african green monkey Vero cells assessed as inhibition of virus-induced cytopathogenicity after 4 days
Assay type: functional, organism-based
Conditions: 96 h
Procedure, shortened: as §2

| SMILES | EC50 [µM] |
| --- | --- |
| CCOC(=O)c1c(C)nc(NCCCNc2ccnc3cc(Cl)ccc23)nc1C | > 100 |

Test system: Human alphaherpesvirus 1
Experiment: Antiviral activity against HSV1 KOS infected in HEL cells assessed as inhibition of virus-induced cytopathogenicity after 4 days
Assay type: functional, organism-based
Conditions: Human alphaherpesvirus 1, KOS, 96 h
Procedure, shortened: (§3)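 Confluent HEL or HeLa monolayers infected with 100 CCID50 of virus in the presence of varying compound concentrations.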

| SMILES | EC50 [µM] |
| --- | --- |
| CCOC(=O)c1c(C)nc(NCCCNc2ccnc3cc(Cl)ccc23)nc1C | > 100 |

Test system: Human alphaherpesvirus 2
Experiment: Antiviral activity against HSV2 G infected in HEL cells assessed as inhibition of virus-induced cytopathogenicity after 4 days
Assay type: functional, organism-based
Conditions: Human alphaherpesvirus 2, strain G, 96 h
Procedure, shortened: as §2

| SMILES | EC50 [µM] |
| --- | --- |
| CCOC(=O)c1c(C)nc(NCCCNc2ccnc3cc(Cl)ccc23)nc1C | > 100 |

Test system: Vesicular stomatitis virus
Experiment: Antiviral activity against Vesicular stomatitis virus infected in HEL cells assessed as inhibition of virus-induced cytopathogenicity after 4 days
Assay type: functional, organism-based
Conditions: 96 h
Procedure, shortened: as §3

| SMILES | EC50 [µM] |
| --- | --- |
| CCOC(=O)c1c(C)nc(NCCCNc2ccnc3cc(Cl)ccc23)nc1C | > 100 |

Test system: Human alphaherpesvirus 1
Experiment: Antiviral activity against thymidine kinase-deficient acyclovir-resistant HSV1 KOS infected in HEL cells assessed as inhibition of virus-induced cytopathogenicity after 4 days
Assay type: functional, organism-based
Conditions: Human alphaherpesvirus 1, KOS, 96 h
Procedure, shortened: as §3

| SMILES | EC50 [µM] |
| --- | --- |
| CCOC(=O)c1c(C)nc(NCCCNc2ccnc3cc(Cl)ccc23)nc1C | > 100 |

Test system: not listed separately
Experiment: Cytotoxicity against human HEL cells assessed as minimum compound concentration required to causes microscopically detectable alteration of normal cell morphology
Assay type: cell-based
Conditions: not given
Procedure, shortened: as §1

| SMILES | MCC [µM] |
| --- | --- |
| CCOC(=O)c1c(C)nc(NCCCNc2ccnc3cc(Cl)ccc23)nc1C | ≥ 100 |

Test system: not listed separately
Experiment: Cytotoxicity against human HeLa cells assessed as minimum compound concentration required to causes microscopically detectable alteration of normal cell morphology
Assay type: cell-based
Conditions: not given
Procedure, shortened: as §1

| SMILES | MCC [µM] |
| --- | --- |
| CCOC(=O)c1c(C)nc(NCCCNc2ccnc3cc(Cl)ccc23)nc1C | > 100 |

Test system: Vesicular stomatitis virus
Experiment: Antiviral activity against Vesicular stomatitis virus infected in HeLa cells assessed as inhibition of virus-induced cytopathogenicity after 4 days
Assay type: functional, organism-based
Conditions: 96 h
Procedure, shortened: as §3

| SMILES | EC50 [µM] |
| --- | --- |
| CCOC(=O)c1c(C)nc(NCCCNc2ccnc3cc(Cl)ccc23)nc1C | > 100 |
